According to ChEMBL document CHEMBL1122596, “Synthesis and evaluation of a novel series of N,N-dimethylisotryptamines” (J Med Chem, 1984):
Where “and” joins values, the source holds several entries; their conditions need not be identical. Identical values can stand only once.

Key:
[1] = molecular target: 5-hydroxytryptamine receptor 2B (Rattus norvegicus, UniProt P30994); experiment: Displacement of [3H]5-HT binding to serotonin receptor of rat fundus membranes; conditions: read-out: pA2 (converted)
[2] = molecular target: Serotonin (5-HT) receptor; experiment: Evaluated for inhibition of specific [3H]5-HT receptor binding in rat cortex.
Outline: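 Rat cortex (dorsal to rhinal sulcus) from male Sprague-Dawley rats (150–200 g), pooled, homogenized in 0.05 M Tris-HCl pH 7.4, washed four times by centrifugation with a 37 °C 10-min incubation between washes. [3H]-5-HT binding done with varying test compound concentrations in 50 mM Tris pH 7.4, 10 μM pargyline, 4 mM CaCl2, 7 min at 37 °C. Filtered on glass fibre. Specific binding taken as the difference with 1 μM metergoline.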

[3] = tested on: Rattus norvegicus; experiment: Responses made on the DOM -appropriate lever as a percent of total responses; data was collected during the 2.5 min extinction session at 7 mg/kg dose; format: functional
Outline: (§1)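 Male Sprague-Dawley rats trained to tell racemic DOM (1.0 mg/kg) from saline in a two-lever operant task (VI-15s schedule). Drug was given 15 min before a 2.5-min nonreinforced extinction session. The read-out was DOM-appropriate lever responses as % of total responses, with about 5 rats per dose. ED50 was taken from dose-response data by Finney's method.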

[4] = tested on: Rattus norvegicus; experiment: Responses made on the DOM -appropriate lever as a percent of total responses; data was collected during the 2.5 min extinction session at 12 mg/kg dose; format: functional; outline: as §1
[5] = species on record: Rattus norvegicus; experiment: Mean responses per minute during the extinction session.; format: functional
Outline: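 Male Sprague-Dawley rats trained in a two-lever operant task to discriminate racemic DOM (1.0 mg/kg) from saline, given 15 min before a VI-15s reinforcement schedule. Test compound given by injection before a 2.5-min nonreinforced extinction session. Read-outs are DOM-lever responses as percent of total responses, and responses per minute. Values are means ±SEM over the animals responding; no responding was recorded as disruption.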

Chain of 5-hydroxytryptamine receptor 2B (P30994 whole entry): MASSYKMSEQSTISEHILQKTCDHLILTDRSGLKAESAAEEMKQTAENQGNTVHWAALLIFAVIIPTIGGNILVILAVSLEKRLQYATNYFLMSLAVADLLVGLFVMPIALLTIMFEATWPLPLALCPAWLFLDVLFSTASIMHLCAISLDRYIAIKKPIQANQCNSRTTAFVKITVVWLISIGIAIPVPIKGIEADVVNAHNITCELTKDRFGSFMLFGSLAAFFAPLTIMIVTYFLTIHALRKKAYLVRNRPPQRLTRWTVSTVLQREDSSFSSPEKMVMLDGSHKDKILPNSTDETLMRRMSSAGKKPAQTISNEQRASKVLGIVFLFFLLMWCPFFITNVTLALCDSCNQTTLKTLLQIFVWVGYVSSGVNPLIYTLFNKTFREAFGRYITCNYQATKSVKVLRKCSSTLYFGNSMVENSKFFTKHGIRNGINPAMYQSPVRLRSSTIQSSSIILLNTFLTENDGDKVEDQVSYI

Compound | Kb [1] | IC50 [2] | also measured
NCCC1CNc2ccccc21 (centres undefined) | 2090 nM |  | 
CN(C)CCN1CCc2ccccc21 | 269 nM |  | 
CCN(CCN(C)C)c1ccccc1 | 537 nM |  | 
COc1cccc2[nH]cc(CCN)c12 |  | 220 nM | 
CN(C)CCn1cnc2ccccc21 | 138 nM |  | DOM [3]: 0%; DOM [4]: 0%; Response rate [5]: 12.6 and 15.2
COc1ccc2c(CCN)c[nH]c2c1 |  | 630 nM | 
